{"source": "paper PMC8923172", "about": "(Antimicrobial Agents and Chemotherapy, 2022)", "key": {"[1]": {"assay": "Serum biochemistry of rats at the end of treatment", "type": "in vivo, Sprague-Dawley rats", "conditions": "male, median (IQR)"}, "[2]": {"assay": "Toxicity studies in cynomolgus monkeys: mortality, MTD, NOAEL", "type": "in vivo", "outline": "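Cynomolgus monkeys were studied in two designs. Non-GLP range-finding: single ascending i.v. doses (0.3-10 mg/kg), then 15 mg/kg daily for 7 days, 1/sex; MTD was based on mortality, clinical observations and body weight. GLP: 0, 5, 10 or 15 mg/kg/day for 10 days by 60-min infusion, with a recovery group. NOAEL drew on clinical signs, clinical pathology and histopathology.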"}, "[3]": {"assay": "Coagulation in cynomolgus monkeys at the end of treatment", "type": "in vivo", "conditions": "median (IQR)", "outline": "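GLP 10-day study in male and female cynomolgus monkeys (n = 3-5/sex/group) dosed once daily with 0 (placebo), 5, 10 or 15 mg/kg test compound by i.v. infusion over 60 ± 5 min. Hematology, serum chemistry and coagulation were taken at end of treatment and reported as median (IQR). Dose groups were compared by Kruskal-Wallis with Dunn's multiple comparison test.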"}, "[4]": {"assay": "in vivo", "conditions": "Sprague-Dawley, rat, iv"}}, "note": "Marks after values point to notes of the source that are not given here. Residues, ends and D or L forms follow the SMILES beside them.", "data": [{"smiles": "CC[C@H](C)[C@@H]1NC(=O)[C@@H]2CSSC[C@H](NC(=O)[C@H](CCCNC(=N)N)NC(=O)[C@@H]3CSSC[C@H](NC1=O)C(=O)N[C@@H]([C@@H](C)O)C(=O)N[C@@H](CCCNC(=N)N)C(=O)NCC(=O)N[C@@H](Cc1ccccc1)C(=O)N3)C(=O)N[C@@H](CC(C)C)C(=O)N[C@H]1CSSC[C@H](NC(=O)[C@H](C(C)C)NC(=O)CNC(=O)[C@H](CCCNC(=N)N)NC(=O)[C@H](CCCNC(=N)N)NC1=O)C(=O)N[C@@H](CCCNC(=N)N)C(=O)N2", "note": "[RTD-1, Rhesus theta (θ) defensin-1] (HELM PEPTIDE1{G.F.C.R.C.L.C.R.R.G.V.C.R.C.I.C.T.R}$PEPTIDE1,PEPTIDE1,3:R3-16:R3|PEPTIDE1,PEPTIDE1,5:R3-14:R3|PEPTIDE1,PEPTIDE1,7:R3-12:R3|PEPTIDE1,PEPTIDE1,1:R1-18:R2$$$V2.0)", "values": [{"measurement": "Globulin", "setting": "[1]; 5 mg/kg/day", "value": "1.7 (0.2) g/dL"}, {"measurement": "Glucose", "setting": "[1]; 5 mg/kg/day", "value": "72.5 (16.3) mg/dL"}, {"measurement": "Phos", "setting": "[1]; 5 mg/kg/day", "value": "8.5 (0.5) mg/dL"}, {"measurement": "Potassium", "setting": "[1]; 5 mg/kg/day", "value": "5.2 (0.2) mmol/L"}, {"measurement": "Sodium", "setting": "[1]; 5 mg/kg/day", "value": "144.0 (1.8) mmol/L"}, {"measurement": "T-Bil", "setting": "[1]; 5 mg/kg/day", "value": "0.0 (0.0) mg/dL"}, {"measurement": "TP", "setting": "[1]; 5 mg/kg/day", "value": "5.5 (0.2) g/dL"}, {"measurement": "Triglycerides", "setting": "[1]; 5 mg/kg/day", "value": "37.0 (21.5) mg/dL"}, {"measurement": "Urea N", "setting": "[1]; 5 mg/kg/day", "value": "16.5 (4.0) mg/dL"}, {"measurement": "A/G", "setting": "[1]; 10 mg/kg/day", "value": "2.4 (0.2)"}, {"measurement": "ALP", "setting": "[1]; 10 mg/kg/day", "value": "212.5 (51.5) U/L"}, {"measurement": "ALT", "setting": "[1]; 10 mg/kg/day", "value": "32.5 (4.5) U/L"}, {"measurement": "AST", "setting": "[1]; 10 mg/kg/day", "value": "113.5 (16.8) U/L"}, {"measurement": "Albumin", "setting": "[1]; 10 mg/kg/day", "value": "3.7 (0.2) g/dL"}, {"measurement": "CK", "setting": "[1]; 10 mg/kg/day", "value": "612.5 (254.8) U/L"}, {"measurement": "Calcium", "setting": "[1]; 10 mg/kg/day", "value": "9.7 (0.2) mg/dL"}, {"measurement": "Chloride", "setting": "[1]; 10 mg/kg/day", "value": "105.0 (1.0) mmol/L"}, {"measurement": "Cholesterol", "setting": "[1]; 10 mg/kg/day", "value": "66.0 (14.3) mg/dL"}, {"measurement": "Creatinine", "setting": "[1]; 10 mg/kg/day", "value": "0.3 (0.1) mg/dL"}, {"measurement": "GGT", "setting": "[1]; 10 mg/kg/day", "value": "0.0 (0.0) U/L"}, {"measurement": "Globulin", "setting": "[1]; 10 mg/kg/day", "value": "1.6 (0.2) g/dL"}, {"measurement": "Glucose", "setting": "[1]; 10 mg/kg/day", "value": "83.0 (6.8) mg/dL"}, {"measurement": "Phos", "setting": "[1]; 10 mg/kg/day", "value": "8.6 (1.0) mg/dL"}, {"measurement": "Potassium", "setting": "[1]; 10 mg/kg/day", "value": "5.1 (0.3) mmol/L"}, {"measurement": "Sodium", "setting": "[1]; 10 mg/kg/day", "value": "144.0 (0.0) mmol/L"}, {"measurement": "T-Bil", "setting": "[1]; 10 mg/kg/day", "value": "0.0 (0.0) mg/dL"}, {"measurement": "TP", "setting": "[1]; 10 mg/kg/day", "value": "5.4 (0.3) g/dL"}, {"measurement": "Triglycerides", "setting": "[1]; 10 mg/kg/day", "value": "29.0 (5.3) mg/dL"}, {"measurement": "Urea N", "setting": "[1]; 10 mg/kg/day", "value": "19.0 (3.5) mg/dL"}, {"measurement": "A/G", "setting": "[1]; 20 mg/kg, day 2", "value": "2.7 (0.1)^c^,^d^,^e"}, {"measurement": "ALP", "setting": "[1]; 20 mg/kg, day 2", "value": "232.0 (45.0) U/L"}, {"measurement": "ALT", "setting": "[1]; 20 mg/kg, day 2", "value": "74.0 (38.0)^d^,^e U/L"}, {"measurement": "AST", "setting": "[1]; 20 mg/kg, day 2", "value": "245.0 (100.0)^d^,^e U/L"}, {"measurement": "Albumin", "setting": "[1]; 20 mg/kg, day 2", "value": "2.7 (0.0)^c^,^d^,^e g/dL"}, {"measurement": "CK", "setting": "[1]; 20 mg/kg, day 2", "value": "707.0 (615.0) U/L"}, {"measurement": "Calcium", "setting": "[1]; 20 mg/kg, day 2", "value": "9.4 (0.5)^d mg/dL"}, {"measurement": "Chloride", "setting": "[1]; 20 mg/kg, day 2", "value": "101.0 (1.0)^c^,^d^,^e mmol/L"}, {"measurement": "Cholesterol", "setting": "[1]; 20 mg/kg, day 2", "value": "67.0 (7.0) mg/dL"}, {"measurement": "Creatinine", "setting": "[1]; 20 mg/kg, day 2", "value": "0.4 (0.1)^c^,^d^,^e mg/dL"}, {"measurement": "GGT", "setting": "[1]; 20 mg/kg, day 2", "value": "0.0 (0.0) U/L"}, {"measurement": "Globulin", "setting": "[1]; 20 mg/kg, day 2", "value": "1.0 (0.0)^c^,^d^,^e g/dL"}, {"measurement": "Glucose", "setting": "[1]; 20 mg/kg, day 2", "value": "175.0 (35.0)^c^,^d^,^e mg/dL"}, {"measurement": "Phos", "setting": "[1]; 20 mg/kg, day 2", "value": "9.3 (3.8) mg/dL"}, {"measurement": "Potassium", "setting": "[1]; 20 mg/kg, day 2", "value": "5.1 (0.6) mmol/L"}, {"measurement": "Sodium", "setting": "[1]; 20 mg/kg, day 2", "value": "140.0 (2.0)^c^,^d^,^e mmol/L"}, {"measurement": "T-Bil", "setting": "[1]; 20 mg/kg, day 2", "value": "0.1 (0.2) mg/dL"}, {"measurement": "TP", "setting": "[1]; 20 mg/kg, day 2", "value": "3.7 (0.1)^c^,^d^,^e g/dL"}, {"measurement": "Triglycerides", "setting": "[1]; 20 mg/kg, day 2", "value": "193.0 (111.0)^c^,^d^,^e mg/dL"}, {"measurement": "Urea N", "setting": "[1]; 20 mg/kg, day 2", "value": "28.0 (6.0)^c^,^d^,^e mg/dL"}, {"measurement": "mortality", "setting": "[2]; GLP 10-day repeat-dose TK study, any dose level (5-15 mg/kg/day)", "value": "no mortality or unscheduled euthanasia"}, {"measurement": "NOAEL", "setting": "[2]; GLP 10-day repeat-dose i.v.", "value": 15, "unit": "mg/kg/day"}, {"measurement": "APTT", "setting": "[3]; female, 5 mg/kg", "value": "22.40 (2.05) s"}, {"measurement": "Fibrinogen", "setting": "[3]; female, 5 mg/kg", "value": "238.00 (40.50) mg/dL"}, {"measurement": "PT", "setting": "[3]; female, 5 mg/kg", "value": "12.20 (0.25) s"}, {"measurement": "APTT", "setting": "[3]; female, 10 mg/kg", "value": "20.80 (0.55) s"}, {"measurement": "Fibrinogen", "setting": "[3]; female, 10 mg/kg", "value": "294.00 (7.50) mg/dL"}, {"measurement": "PT", "setting": "[3]; female, 10 mg/kg", "value": "11.80 (0.25) s"}, {"measurement": "APTT", "setting": "[3]; female, 15 mg/kg", "value": "22.60 (0.90) s"}, {"measurement": "Fibrinogen", "setting": "[3]; female, 15 mg/kg", "value": "300.00 (57.00)^d mg/dL"}, {"measurement": "PT", "setting": "[3]; female, 15 mg/kg", "value": "12.30 (0.50) s"}, {"measurement": "APTT", "setting": "[3]; male, 5 mg/kg", "value": "21.60 (0.80) s"}, {"measurement": "Fibrinogen", "setting": "[3]; male, 5 mg/kg", "value": "306.00 (49.50) mg/dL"}, {"measurement": "PT", "setting": "[3]; male, 5 mg/kg", "value": "12.00 (0.55) s"}, {"measurement": "APTT", "setting": "[3]; male, 10 mg/kg", "value": "21.10 (0.45) s"}, {"measurement": "Fibrinogen", "setting": "[3]; male, 10 mg/kg", "value": "285.00 (22.50) mg/dL"}, {"measurement": "PT", "setting": "[3]; male, 10 mg/kg", "value": "12.00 (0.25) s"}, {"measurement": "APTT", "setting": "[3]; male, 15 mg/kg", "value": "22.10 (1.65) s"}, {"measurement": "Fibrinogen", "setting": "[3]; male, 15 mg/kg", "value": "336.00 (114.00) mg/dL"}, {"measurement": "PT", "setting": "[3]; male, 15 mg/kg", "value": "12.25 (0.83) s"}, {"measurement": "Vd", "setting": "[4]; both, 20 mg/kg", "value": 0.756, "unit": "L/kg"}, {"measurement": "level at 600 h", "setting": "[4]; female, 10 mg/kg", "value": 12.5, "unit": "ng/mL"}]}]}
